ChEMBL document CHEMBL3877250, “Design, synthesis, and biological evaluation of (2E)-(2-oxo-1, 2-dihydro-3H-indol-3-ylidene)acetate derivatives as anti-proliferative agents through ROS-induced cell apoptosis” (Eur J Med Chem, 2016)

Key:
Assay type in all cases: functional
[1] = Cytotoxicity against human MDA-MB-231 cells assessed as growth inhibition at 20 uM after 72 hrs by CCK-8 assay; conditions: MDA-MB-231, 72 h, read-out: GI
Method in brief: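 Cells kept in RPMI 1640 with 10% heat-inactivated fetal calf serum and 1% streptomycin/penicillin at 37 °C, 5% CO2. After compound exposure, CCK-8 was added and cells were incubated 4 h at 37 °C, then absorbance was read at 450 nm. Viability is relative to untreated cells (100%). IC50 comes from nonlinear regression, mean of three separate determinations. Single-concentration screen at 20 µM.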

[2] = Cell cycle arrest in human HCT116 cells assessed as S phase accumulation at 0.5 uM after 48 hrs by Annexin V-FITC/propidium iodide staining based flow cytometry (reference value: 28.43%); conditions: HCT-116
HCT-116 [3] = assay: Induction of apoptosis in human HCT116 cells assessed as live cells at 0.5 uM after 48 hrs by Annexin V-FITC/propidium iodide staining based flow cytometry (reference value: 88.7%)
[4] = Cell cycle arrest in human HCT116 cells assessed as G1 phase accumulation at 3 uM after 48 hrs by Annexin V-FITC/propidium iodide staining based flow cytometry (reference value: 40.83%); conditions: HCT-116
[5] = Cell cycle arrest in human HCT116 cells assessed as G1 phase accumulation at 1 uM after 48 hrs by Annexin V-FITC/propidium iodide staining based flow cytometry (reference value: 40.83%); conditions: HCT-116
[6] = Cell cycle arrest in human HCT116 cells assessed as sub-G1 phase accumulation at 0.5 uM after 48 hrs by Annexin V-FITC/propidium iodide staining based flow cytometry (reference value: 4.36%); conditions: HCT-116
[7] = Cell cycle arrest in human HCT116 cells assessed as S phase accumulation at 4 uM after 48 hrs by Annexin V-FITC/propidium iodide staining based flow cytometry (reference value: 28.43%); conditions: HCT-116
[8] = Cell cycle arrest in human HCT116 cells assessed as G2/M phase accumulation at 2 uM after 48 hrs by Annexin V-FITC/propidium iodide staining based flow cytometry (reference value: 25.3%); conditions: HCT-116
HCT-116 [9] = assay: Induction of apoptosis in human HCT116 cells assessed as late apoptotic cells at 4 uM after 48 hrs by Annexin V-FITC/propidium iodide staining based flow cytometry (reference value: 6.7%)
[10] = Cell cycle arrest in human HCT116 cells assessed as G2/M phase accumulation at 4 uM after 48 hrs by Annexin V-FITC/propidium iodide staining based flow cytometry (reference value: 25.3%); conditions: HCT-116
[11] = Cell cycle arrest in human HCT116 cells assessed as sub-G1 phase accumulation at 3 uM after 48 hrs by Annexin V-FITC/propidium iodide staining based flow cytometry (reference value: 4.36%); conditions: HCT-116

Q: With CC(C)(C)OC(=O)/C=C1/C(=O)Nc2ccccc21 as the molecule, how does the inhibition of growth at 20 µM [1] read?
A: 87.6%

Q: And the Activity [2]?
A: 28.9%

Q: What about the Activity (HCT-116 [3]) of the same molecule?
A: 89%

Q: And the Activity [4]?
A: 35.6%

Q: And the Activity [5]?
A: 25.4%

Q: And the Activity [6]?
A: 0.25%

Q: And the Activity [7]?
A: 22.8%

Q: And the Activity [8]?
A: 29.3%

Q: What about the Activity (HCT-116 [9]) of the same molecule?
A: 6.6%

Q: And the Activity [10]?
A: 11.7%

Q: What about the Activity [11] of the same molecule?
A: 5.11%
